Assay results published in ChEMBL document CHEMBL1133558, “Structural determinants of AMPA agonist activity in analogues of 2-amino-3-(3-carboxy-5-methyl-4-isoxazolyl)propionic acid: synthesis and pharmacology” (J Med Chem, 2000).

Legend:
[1] = target: T1, Glutamate receptor ionotropic, AMPA (Rattus norvegicus, UniProt P19490+P19491+P19492+P19493); experiment: Agonistic activity electrophysiologically against AMPA using rat cortical wedge preparation; type: functional
[2] = target: T1, Glutamate receptor ionotropic, AMPA; experiment: Inhibition of [3H]AMPA binding to rat brain membranes.; type: cell membranes, Membrane
[3] = target: Glutamate receptor ionotropic, kainate; experiment: Inhibition of [3H]-Kainic acid binding to rat brain membranes.; type: cell membranes, Membrane
[4] = target: Glutamate NMDA receptor; experiment: Inhibition of [3H]CPP binding to rat brain membranes.; type: cell membranes, Membrane
[5] = target: Glutamate NMDA receptor; experiment: Tested in vitro for the antagonistic activity electrophysiologically against NMDA using rat cortical wedge preparation; type: functional
Outline: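 Rat cortical wedge preparation. The cortex was superfused with Mg²⁺-free Krebs buffer and the corpus callosum with Mg²⁺- and Ca²⁺-free Krebs buffer, at 25 °C. Compounds were added to the cortical superfusate, and the potential difference between the electrodes was recorded on a chart recorder.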

[6] = target: Glutamate receptor ionotropic, NMDA (Rattus norvegicus); experiment: Tested in vitro for the antagonistic activity electrophysiologically against NMDA using rat cortical wedge preparation

EC50 [1] [µM] | IC50 [2] [µM] | IC50 [3] [µM] | IC50 [4] [µM] | IC50 [5] [µM] | IC50 [6] [µM] | Structure (SMILES)
1.2 | 0.11 | > 100 | > 100 | – | – | COc1noc(C(=O)O)c1CC(N)C(=O)O (centres undefined)
– | > 100 | > 100 | > 100 | 704 | – | NC(Cc1c(C(=O)O)on(Cc2ccccc2)c1=O)C(=O)O (centres undefined)
> 1000 | > 100 | > 100 | > 100 | – | – | Cn1oc(C(=O)O)c(CC(N)C(=O)O)c1=O (centres undefined)
1000 | > 100 | > 100 | > 100 | – | – | CCCCCOc1noc(C(=O)O)c1CC(N)C(=O)O (centres undefined)
40 | 7.2 | > 100 | > 100 | – | – | C=CCOc1noc(C(=O)O)c1CC(N)C(=O)O (centres undefined)
> 1000 | > 100 | > 100 | > 100 | – | – | NC(Cc1c(OCc2ccccc2)noc1C(=O)O)C(=O)O (centres undefined)
500 | > 100 | > 100 | > 100 | – | – | C/C=C/COc1noc(C(=O)O)c1CC(N)C(=O)O (centres undefined)
> 100 | > 100 | > 100 | > 100 | – | – | CCOc1noc(-c2nc[nH]n2)c1CC(N)C(=O)O (centres undefined)
406 | > 100 | > 100 | > 100 | – | – | CCCCOc1noc(C(=O)O)c1CC(N)C(=O)O (centres undefined)
37 | 5.5 | > 100 | > 100 | – | – | CC(C)Oc1noc(C(=O)O)c1CC(N)C(=O)O (centres undefined)
> 1000 | > 100 | > 100 | > 100 | – | – | NC(Cc1c(O)noc1C(=O)O)C(=O)O (centres undefined)
4.8 | 1 | > 100 | > 100 | – | – | CCOc1noc(C(=O)O)c1CC(N)C(=O)O (centres undefined)
– | > 100 | > 100 | 76 | – | 603 | CCOc1noc(C(=O)O)c1C/N=c1\c(O)c(O)c1=N
> 500 | > 100 | > 100 | > 100 | – | – | CCn1oc(C(=O)O)c(CC(N)C(=O)O)c1=O (centres undefined)
79 | 14 | > 100 | > 100 | – | – | CCCOc1noc(C(=O)O)c1CC(N)C(=O)O (centres undefined)
2000 | > 100 | > 100 | > 100 | – | – | CCOc1noc(-c2nn[nH]n2)c1CC(N)C(=O)O (centres undefined)
